Experimental data as given in paper PMC3162150 (Cancer Chemotherapy and Pharmacology, 2011).
“And” between values parts separate entries of the source, which are not always exact repeats. Equal entries are not always repeated. Where two headings read alike, the source gives them in different places.

Assays:
[1] = format: in vivo, human; conditions: for AUC0–∞ ratio (90% CI), panobinostat + ketoconazole / panobinostat alone / C max ratio (90% CI), panobinostat + ketoconazole / panobinostat alone: geometric mean ratio; for CL/F: geometric mean
[2] = Adverse events and laboratory safety assessment; format: in vivo, human
[3] = format: in vivo, human
Outline: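 Patients took 20 mg of the oral test compound each Monday, Wednesday and Friday from day 15 (extension phase) until disease progression or withdrawal. Before that, in cycle 1, they had single 20 mg doses on day 1 and day 8; the day 8 dose followed a CYP3A inhibitor given at 400 mg once daily on days 5–9. Laboratory assessments were done weekly during the extension.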

[4] = test system: CYP3A; assay: Estimate of fraction of panobinostat cleared by CYP3A from AUC ratio; format: in vivo, human
[5] = cited from earlier work
[6] = cited from earlier work; remark: listed apart in the source
[7] = test system: human cytochrome P450 CYP3A4; conditions: in vitro; minor involvement of CYP2D6 and CYP2C19; no reference given; cited from earlier work
[8] = 12-lead ECG monitoring during the core phase
[9] = 20 mg panobinostat, ketoconazole 400 mg
[10] = 20 mg panobinostat, ketoconazole 400 mg, listed as panobinostat
[11] = extension phase, panobinostat 20 mg MWF, 13 patients
[12] = ref personal communication Margaret M Woo, Novartis
[13] = period 1 (panobinostat only), N = 14
[14] = period 3 (concomitant panobinostat and ketoconazole), N = 14
[15] = period 2 (ketoconazole only), N = 14

**Q.** With `Cc1[nH]c2ccccc2c1CCNCc1ccc(/C=C/C(=O)NO)cc1` [Panobinostat] as the molecule, how does the “change in T max or half-life in the presence of ketoconazole” value [1, 9] read?
**A.** No substantial change

**Q.** And the “residual panobinostat in plasma prior to the day 8 dose” value ([1]; after 20 mg dose on day 1, LLOQ 0.5 ng/ml)?
**A.** No residual panobinostat was detectable

**Q.** What about the “AUC0–∞ ratio (90% CI), panobinostat + ketoconazole / panobinostat alone” value [1, 9] of the same molecule?
**A.** 1.8 (1.5–2.2)

**Q.** What about the “C max ratio (90% CI), panobinostat + ketoconazole / panobinostat alone” value [1, 9] of the same molecule?
**A.** 1.6 (1.2–2.2)

**Q.** What about the “AUC0–∞ ratio (90% CI), panobinostat + ketoconazole / panobinostat alone” value [1, 10] of the same molecule?
**A.** 1.8

**Q.** And the “C max ratio (90% CI), panobinostat + ketoconazole / panobinostat alone” value [1, 10]?
**A.** 1.6

**Q.** What about the Tmax ([1]; human, plasma, oral, 20 mg) of the same molecule?
**A.** 1 h

**Q.** And the half-life ([1]; human, plasma, oral, 20 mg)?
**A.** 14 h

**Q.** What about the AUC(0-inf) ([1]; human, plasma, po, 20 mg) of the same molecule?
**A.** 133 ng·h/mL

**Q.** What about the Cmax ([1]; human, plasma, po, 20 mg) of the same molecule?
**A.** 18.5 ng/mL

**Q.** And the “T max difference, panobinostat + ketoconazole vs panobinostat alone” value ([1]; median (minimum and maximum difference))?
**A.** 0.0 (−2.5 to 3.0) h

**Q.** And the CL/F ([1]; panobinostat 20 mg + ketoconazole 400 mg)?
**A.** 90.6 L/h

**Q.** What about the CL/F ([1]; panobinostat 20 mg alone) of the same molecule?
**A.** 150.3 L/h

**Q.** What about the “adverse events categorized as grade 1” value ([2]; core phase) of the same molecule?
**A.** 42.9 % of all events

**Q.** What about the “adverse events categorized as grade 2” value ([2]; core phase) of the same molecule?
**A.** 35.7 % of all events

**Q.** And the “anorexia, regardless of relationship to study drug” value ([2]; core phase, N = 14)?
**A.** 4 patients

**Q.** And the “diarrhea, regardless of relationship to study drug” value ([2]; core phase, N = 14)?
**A.** 5 patients

**Q.** And the “fatigue, regardless of relationship to study drug” value ([2]; core phase, N = 14)?
**A.** 2 patients

**Q.** And the “hypophosphatemia, regardless of relationship to study drug” value ([2]; core phase, N = 14)?
**A.** 3 patients

**Q.** What about the “myalgia, regardless of relationship to study drug” value ([2]; core phase, N = 14) of the same molecule?
**A.** 3 patients

**Q.** And the “nausea, regardless of relationship to study drug” value ([2]; core phase, N = 14)?
**A.** 3 patients

**Q.** And the “vomiting, regardless of relationship to study drug” value ([2]; core phase, N = 14)?
**A.** 4 patients

**Q.** What about the “asymptomatic hypophosphatemia of grade ≥ 2” value ([2]; during the trial, nine out of fourteen patients) of the same molecule?
**A.** 64%

**Q.** What about the “anorexia, regardless of relationship to study drug” value [2, 11] of the same molecule?
**A.** 7 patients

**Q.** And the “diarrhea, regardless of relationship to study drug” value [2, 11]?
**A.** 8 patients

**Q.** What about the “fatigue, regardless of relationship to study drug” value [2, 11] of the same molecule?
**A.** 7 patients

**Q.** And the “hypophosphatemia, regardless of relationship to study drug” value [2, 11]?
**A.** 9 patients

**Q.** And the “vomiting, regardless of relationship to study drug” value [2, 11]?
**A.** 8 patients

**Q.** What about the “nausea, regardless of relationship to study drug” value ([2]; extension phase, single-agent panobinostat 20 mg oral MWF, 13 patients) of the same molecule?
**A.** 10 patients

**Q.** What about the neutropenia ([2]; panobinostat administered for a prolonged period (extension phase)) of the same molecule?
**A.** 2 patients

**Q.** And the “Fractional excretion of phosphate” value ([3]; Subj nr 00005, day 54, extension phase)?
**A.** 5.3 (day 54) %

**Q.** What about the “Fractional excretion of phosphate” value ([3]; Subj nr 00005, day 61, extension phase) of the same molecule?
**A.** 3.2 (day 61) %

**Q.** What about the “Fractional excretion of phosphate” value ([3]; Subj nr 00007, day 70, extension phase) of the same molecule?
**A.** 19.4 (day 70) %

**Q.** And the “Fractional excretion of phosphate” value ([3]; Subj nr 00007, day 77, extension phase)?
**A.** 19.0 (day 77) %

**Q.** What about the “Fractional excretion of phosphate” value ([3]; Subj nr 00010, day 36, extension phase) of the same molecule?
**A.** 2.7 (day 36) %

**Q.** What about the “Fractional excretion of phosphate” value ([3]; Subj nr 00010, day 43, extension phase) of the same molecule?
**A.** 8.9 (day 43) %

**Q.** What about the “contribution of CYP pathways to the overall metabolism” value ([4]; from fmCYP3A estimate) of the same molecule?
**A.** < 50%

**Q.** What about the “fmCYP3A (fraction of panobinostat cleared by CYP3A)” value ([4]; in vivo) of the same molecule?
**A.** 0.4

**Q.** What about the “inter-individual variability in pharmacokinetics” value [5, 12] of the same molecule?
**A.** 60%

**Q.** What about the “intra-individual variability in pharmacokinetics” value [5, 12] of the same molecule?
**A.** 30%

**Q.** What about the “dose dependence of C max and AUC” value ([5]; two dose-escalation trials, dose between 20 and <60 mg) of the same molecule?
**A.** increase linearly with the dose

**Q.** And the dose-limiting thrombocytopenia ([6]; patients with Hodgkin's lymphoma, dose escalation, of 13 patients)?
**A.** four

**Q.** What about the “grade 3/4 thrombocytopenia” value ([6]; patients with Hodgkin's lymphoma, dose escalation) of the same molecule?
**A.** 10 out of 13

**Q.** And the “share of oxidative metabolism mediated by CYP3A4” value [7]?
**A.** 70–98%

**Q.** And the “mean QTc increase at any moment compared with baseline” value ([8]; core phase (15 days; panobinostat 20 mg days 1 and 8, ketoconazole days 5–9))?
**A.** below 5%

**Q.** And the “increases in QTc ≥ 60 ms compared with baseline” value ([8]; core phase, all three periods)?
**A.** No increases

**Q.** And the Ectopic activity [8, 13]?
**A.** 2 (14%) patients (%)

**Q.** What about the “New QTcB >450 ms” value [8, 13] of the same molecule?
**A.** 3 (21%) patients (%)

**Q.** And the “QTcB increase >60 ms” value [8, 13]?
**A.** 0 patients (%)

**Q.** And the ST segment depression [8, 13]?
**A.** 0 patients (%)

**Q.** What about the Sinus bradycardia [8, 13] of the same molecule?
**A.** 0 patients (%)

**Q.** What about the Sinus tachycardia [8, 13] of the same molecule?
**A.** 0 patients (%)

**Q.** And the T wave changes [8, 13]?
**A.** 2 (14%) patients (%)

**Q.** And the “patients with other transient ECG abnormalities” value [8, 13]?
**A.** 21%

**Q.** What about the Ectopic activity [8, 14] of the same molecule?
**A.** 2 (14%) patients (%)

**Q.** And the “New QTcB >450 ms” value [8, 14]?
**A.** 2 (14%) patients (%)

**Q.** What about the “QTcB increase >60 ms” value [8, 14] of the same molecule?
**A.** 0 patients (%)

**Q.** What about the ST segment depression [8, 14] of the same molecule?
**A.** 2 (14%) patients (%)

**Q.** And the Sinus bradycardia [8, 14]?
**A.** 0 patients (%)

**Q.** What about the Sinus tachycardia [8, 14] of the same molecule?
**A.** 2 (14%) patients (%)

**Q.** And the T wave changes [8, 14]?
**A.** 2 (14%) patients (%)

**Q.** What about the “patients with other transient ECG abnormalities” value [8, 14] of the same molecule?
**A.** 43%

**Q.** With `CC(=O)N1CCN(c2ccc(OCC3COC(Cn4ccnc4)(c4ccc(Cl)cc4Cl)O3)cc2)CC1` (stereo not drawn) [ketoconazole, reference compound] as the molecule, how does the Ectopic activity [8, 15] read?
**A.** 1 (7%) patients (%)

**Q.** And the “New QTcB >450 ms” value [8, 15]?
**A.** 2 (14%) patients (%)

**Q.** And the Sinus tachycardia [8, 15]?
**A.** 0 patients (%)

**Q.** And the T wave changes [8, 15]?
**A.** 1 (7%) patients (%)

**Q.** And the “patients with other transient ECG abnormalities” value [8, 15]?
**A.** 21%

**Q.** And the “QTcB increase >30 ms” value ([8]; period 2 (ketoconazole only, day 5 until day 8), N = 14)?
**A.** 3 patients (%) and 3 (21%) patients (%)

**Q.** With `O=C(CCCCCCC(=O)Nc1ccccc1)NO` [vorinostat, reference compound] as the molecule, how does the “asymptomatic hypophosphatemia reported with single agent” value ([6]; review of toxicities of HDAC inhibitors) read?
**A.** 5%
